Test results taken from ChEMBL document CHEMBL1123129, “Hypolipidemic activity of indan-1,3-dione derivatives in rodents” (J Med Chem, 1985).

Experiments:
Rattus norvegicus [1] = assay: Compound was evaluated for the hypolipidemic activity at 20 mg/kg per day orally for 14 days against neutral lipids in rat lipoprotein chylomicron; type: functional; conditions: route oral
In short: (§1)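 Male Sprague–Dawley rats (~300 g) were dosed orally each day. Blood was drawn from the abdominal vein. Lipoprotein fractions (chylomicron, VLDL, LDL, HDL) were separated by the Hatch–Lees and Havel methods. Each fraction was assayed for cholesterol, triglyceride (enzymatic kit), neutral lipids, phospholipids and Lowry protein. Values are % of 1% CMC vehicle control, N = 6.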

[2] = target: T1, 3-hydroxy-3-methylglutaryl-coenzyme A reductase (Mus musculus) (UniProt Q01237); assay: In Vivo effect for the hypolipidemic activity on HMG-CoA reductase in CF1 mice after 16 days of oral administration at a dose of 40 mg/kg; type: organism-based; parameters: dose 40 mg/kg
T1 sequence (whole entry): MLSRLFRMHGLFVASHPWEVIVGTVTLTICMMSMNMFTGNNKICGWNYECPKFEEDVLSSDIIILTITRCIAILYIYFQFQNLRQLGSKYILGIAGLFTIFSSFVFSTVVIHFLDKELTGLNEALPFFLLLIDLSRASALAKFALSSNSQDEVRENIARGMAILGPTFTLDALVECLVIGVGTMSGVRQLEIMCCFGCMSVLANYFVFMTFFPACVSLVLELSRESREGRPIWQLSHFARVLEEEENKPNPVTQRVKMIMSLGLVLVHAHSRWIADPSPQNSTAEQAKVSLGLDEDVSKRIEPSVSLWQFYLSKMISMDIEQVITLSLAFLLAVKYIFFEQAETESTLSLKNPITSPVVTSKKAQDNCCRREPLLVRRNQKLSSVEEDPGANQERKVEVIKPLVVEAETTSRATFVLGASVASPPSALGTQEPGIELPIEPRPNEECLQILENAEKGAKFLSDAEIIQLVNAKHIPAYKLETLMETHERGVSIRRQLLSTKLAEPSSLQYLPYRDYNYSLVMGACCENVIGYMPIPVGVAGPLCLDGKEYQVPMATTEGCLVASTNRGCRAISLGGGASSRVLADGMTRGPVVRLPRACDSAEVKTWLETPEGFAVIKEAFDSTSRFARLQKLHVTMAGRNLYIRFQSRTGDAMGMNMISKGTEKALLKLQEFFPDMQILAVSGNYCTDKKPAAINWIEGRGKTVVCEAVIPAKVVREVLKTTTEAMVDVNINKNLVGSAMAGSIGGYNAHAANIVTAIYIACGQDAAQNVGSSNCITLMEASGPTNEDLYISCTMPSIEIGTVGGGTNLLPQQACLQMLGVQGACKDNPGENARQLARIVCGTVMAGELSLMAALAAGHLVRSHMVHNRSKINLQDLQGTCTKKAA
In short: (§2)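 CF1 male mice are dosed orally at 10–60 mg/kg per day for 16 days, with 1% CMC as the control vehicle. Liver is homogenized at 10% in 0.25 M sucrose + 0.001 M EDTA, pH 7.2. Enzymes are assayed by literature methods, with Lowry protein. Activity is given as % of control (X ± SD, N = 6), with p from Student's t test.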

Rattus norvegicus [3] = assay: Compound was evaluated for the hypolipidemic activity at 20 mg/kg per day orally for 14 days on cholesterol content in rat VLDL; type: functional; conditions: route oral; in short: as §1
Rattus norvegicus [4] = assay: Compound was evaluated for the hypolipidemic activity at 20 mg/kg per day orally for 14 days on phospholipids content in rat small intestine.; type: functional; conditions: route oral
In short: (§3)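 Male Sprague–Dawley rats were dosed orally for 14 days. Liver, small intestine and a 24-h fecal collection were lipid-extracted. Extracts were assayed for cholesterol (modified Liebermann–Burchard), triglyceride (enzymatic kit), neutral lipids, phospholipids and protein. Values are % of 1% CMC vehicle control, mean ± SD, N = 6.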

Rattus norvegicus [5] = assay: Compound was evaluated for the hypolipidemic activity at 20 mg/kg per day orally for 14 days on protein content in rat liver; type: functional; conditions: route oral; in short: as §3
Rattus norvegicus [6] = assay: Compound was evaluated for the hypolipidemic activity at 20 mg/kg per day orally for 14 days on protein content in rat LDL; type: functional; conditions: route oral; in short: as §1
Rattus norvegicus [7] = assay: Compound was evaluated for the hypolipidemic activity at 20 mg/kg per day orally for 14 days on lipid content in rat small intestine.; type: functional; conditions: route oral; in short: as §3
[8] = target: T2, ATP-citrate synthase (Mus musculus) (UniProt Q91V92); assay: In Vivo effect for the hypolipidemic activity on ATP-Citrate Lyase in CF1 mice after 16 days administered orally at a dose of 60 mg/kg; type: organism-based; parameters: dose 60 mg/kg; in short: as §2
T2 sequence (whole entry): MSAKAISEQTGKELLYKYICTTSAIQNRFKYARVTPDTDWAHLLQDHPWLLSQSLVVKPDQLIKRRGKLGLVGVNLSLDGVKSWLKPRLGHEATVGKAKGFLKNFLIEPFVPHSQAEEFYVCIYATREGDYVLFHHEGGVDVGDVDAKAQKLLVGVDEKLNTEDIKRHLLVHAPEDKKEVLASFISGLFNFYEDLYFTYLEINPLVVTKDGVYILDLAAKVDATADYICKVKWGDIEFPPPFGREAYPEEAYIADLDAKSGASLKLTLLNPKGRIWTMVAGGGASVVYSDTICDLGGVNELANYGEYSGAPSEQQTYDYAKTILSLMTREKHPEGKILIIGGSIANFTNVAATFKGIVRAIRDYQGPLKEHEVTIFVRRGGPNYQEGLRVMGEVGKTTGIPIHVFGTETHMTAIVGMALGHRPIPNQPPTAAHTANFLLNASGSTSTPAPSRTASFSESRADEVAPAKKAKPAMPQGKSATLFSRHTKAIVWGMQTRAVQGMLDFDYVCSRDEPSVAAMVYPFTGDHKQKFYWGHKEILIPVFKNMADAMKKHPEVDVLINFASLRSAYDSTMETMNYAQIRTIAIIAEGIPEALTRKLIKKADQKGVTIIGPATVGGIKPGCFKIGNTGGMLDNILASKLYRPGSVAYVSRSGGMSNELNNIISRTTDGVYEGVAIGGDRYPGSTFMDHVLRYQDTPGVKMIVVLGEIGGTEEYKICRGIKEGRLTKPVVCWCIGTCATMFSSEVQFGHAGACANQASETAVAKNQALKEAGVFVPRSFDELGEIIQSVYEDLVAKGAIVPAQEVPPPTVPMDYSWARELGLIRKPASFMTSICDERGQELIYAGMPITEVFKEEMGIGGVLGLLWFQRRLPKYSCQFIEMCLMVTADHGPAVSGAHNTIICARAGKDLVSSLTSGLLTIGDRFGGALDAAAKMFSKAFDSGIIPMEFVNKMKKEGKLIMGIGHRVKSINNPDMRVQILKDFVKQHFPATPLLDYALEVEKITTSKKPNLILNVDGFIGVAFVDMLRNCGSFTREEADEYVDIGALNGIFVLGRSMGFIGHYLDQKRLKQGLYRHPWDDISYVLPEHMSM

Mus musculus = species on record: Mus musculus; assay: In Vitro evaluation for the CF1 liver enzyme activity on phosphatidate phosphohydrolase at concentration 50 uM
In short: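 Mouse liver enzymes assayed in vitro on 10% homogenates of CF1 male mouse liver, with test drug added at 50–200 μM. Each enzyme follows a published procedure. Protein is measured by Lowry. Activity is given as % of untreated control (X ± SD, N = 6).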

Rattus norvegicus [9] = assay: Compound was evaluated for the hypolipidemic activity at 20 mg/kg per day orally for 14 days on phospholipids content in rat lipoprotein chylomicron; type: functional; conditions: route oral; in short: as §1

Control [2]: 114%
Control [8]: 93%
Control (Mus musculus): 36%
Compound: COc1ccc(C2C(=O)c3ccccc3C2=O)cc1 [ANISINDIONE]
Control (Rattus norvegicus [1]): 99%
Control (Rattus norvegicus [3]): 88%
Control (Rattus norvegicus [4]): 136%
Control (Rattus norvegicus [5]): 100%
Control (Rattus norvegicus [6]): 95%
Control (Rattus norvegicus [7]): 100%
Control (Rattus norvegicus [9]): 135%
